Results reported in ChEMBL document CHEMBL1152519, “Synthesis, structural activity-relationships, and biological evaluation of novel amide-based allosteric binding site antagonists in NR1A/NR2B N-methyl-D-aspartate receptors” (Bioorg Med Chem, 2009).
Calls of active or inactive are those of the source. The rule behind the calls is not given here.

Experiments:
[1] = target: Glutamate NMDA receptor; Grin1/Grin2a (Rattus norvegicus, UniProt P35439+Q00959); experiment: Antagonist activity at rat recombinant NR1/NR2A receptor expressed in Xenopus laevis oocytes assessed as inhibition of glutamate/glycine-induced current by two electrode voltage clamp method; assay type: functional, cell-based, Oocyte
Method in brief: (§1)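 Xenopus oocytes expressing NR1/NR2 (wild type or amino terminal domain deletion mutant) recorded by TEVC at −40 mV, room temperature, pH 7.4–7.6, with EDTA 10 μM. Maximal glutamate/glycine applied alone, then with 5–8 successive compound concentrations. Leak-corrected; responses under 50 nA excluded. IC50 from fitted composite curve. NR1/NR2A oocytes were pre-incubated in 50 μM BAPTA-AM.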

hERG (KCNH2) = hERG (KCNH2) (Homo sapiens, UniProt Q12809); experiment: Displacement of [3H]astemizole from human recombinant ERG expressed in HEK293 cells at 10 uM; assay type: cell-based; conditions: HEK293 cells expressing human recombinant ERG, probe [3H]astemizole, read-out: Activity
[2] = target: T1, Glutamate NMDA receptor; Grin1/Grin2b (Rattus norvegicus) (UniProt P35439+Q00960); experiment: Antagonist activity at rat recombinant NR1/NR2B receptor expressed in Xenopus laevis oocytes assessed as inhibition of glutamate/glycine-induced current at 3 uM by two electrode voltage clamp method relative to control; assay type: functional, cell-based; conditions: Oocyte
Method in brief: (§2)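 Xenopus oocytes injected with NR1-1a (3–5 ng) plus NR2A, 2B, 2C or 2D cRNA (7–10 ng), kept at 15 °C. Voltage clamp at −40 mV. Responses to 50 μM glutamate + 30 μM glycine with 3 μM compound, as % of response without compound. NR2A oocytes pre-loaded with 50 μM BAPTA-AM. Mean ± SEM, 4–10 oocytes; paired t-test.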

[3] = target: Glutamate receptor ionotropic, NMDA 2B (Rattus norvegicus, UniProt Q00960); experiment: Displacement of [3H]ifenprodil form NR2B receptor in Wistar rat cerebral cortex membrane; assay type: tissue-based
[4] = target: Glutamate NMDA receptor; Grin1/Grin2c (Rattus norvegicus, UniProt P35439+Q00961); experiment: Antagonist activity at rat recombinant NR1/NR2C receptor expressed in Xenopus laevis oocytes assessed as inhibition of glutamate/glycine-induced current by two electrode voltage clamp method; assay type: functional, cell-based, Oocyte; method in brief: as §1
[5] = target: Glutamate receptor ionotropic, NMDA 2B (Mus musculus, UniProt P35438+Q01097, D101A); experiment: Antagonist activity at mouse NR1/NR2B receptor D101A mutant expressed in Xenopus laevis oocytes assessed as inhibition of glutamate/glycine-induced current by two electrode voltage clamp method; assay type: functional, cell-based, Oocyte
Method in brief: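 Oocytes express NR1/NR2B amino-terminal-domain mutants (mouse D101A point mutant; rat ATD deletion). Concentration–effect curves were recorded by two-electrode voltage clamp at −40 mV and 23 °C, with 50 μM glutamate plus 30 μM glycine. Each step is compound plus agonists, expressed relative to agonists alone.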

[6] = target: Glutamate NMDA receptor; Grin1/Grin2b (Rattus norvegicus, UniProt P35439+Q00960); experiment: Antagonist activity at wild type rat NR1/NR2B receptor expressed in Xenopus laevis oocytes assessed as inhibition of glutamate/glycine-induced current by two electrode voltage clamp method; assay type: functional, cell-based, Oocyte; method in brief: as §1
MDCK = experiment: Apparent permeability from basolateral to apical side of MDR1-expressing MDCK cells at 5 uM after 2 hrs by LC-MS/MS analysis; assay type: ADME, cell-based, Canis lupus familiaris; conditions: dog
Method in brief: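 MDR1-MDCK monolayers grown 7–11 days on Transwells. Compound at 5 μM in HBSS pH 7.4 (final DMSO ≤1%) added apically (A–B) or basally (B–A). Incubated 2 h at 37 °C; both compartments quantified by LC–MS/MS against a >4-point calibration. Papp given in ×10−6 cm/s; efflux ratio = B–A/A–B. Duplicates.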

[7] = target: Glutamate receptor ionotropic, kainate 2 (Rattus norvegicus) (UniProt P42260); experiment: Antagonist activity at rat recombinant GluR6 expressed in Xenopus laevis oocytes assessed as inhibition of concanavalin A/glutamate-induced current at 3 uM by two electrode voltage clamp method relative to control; assay type: functional, cell-based; conditions: Oocyte
Method in brief: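 Oocytes expressing homomeric GluR6 (5–10 ng cRNA) pretreated 5 min with 10 μM concanavalin-A. Currents evoked by 100 μM glutamate at −40 mV, with or without 3 μM compound, and given as percent of control. Mean ± SEM of 4–10 oocytes; paired t-test.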

[8] = target: Glutamate NMDA receptor; Grin1/Grin2a (Rattus norvegicus) (UniProt P35439+Q00959); experiment: Antagonist activity at rat recombinant NR1/NR2A receptor expressed in Xenopus laevis oocytes assessed as inhibition of glutamate/glycine-induced current at 3 uM by two electrode voltage clamp method relative to control; assay type: functional, cell-based; conditions: Oocyte; method in brief: as §2
[9] = target: Glutamate receptor ionotropic, NMDA 1/NMDA 2B (Mus musculus) (UniProt P35438+Q01097); experiment: Antagonist activity at mouse recombinant NR1/NR2B receptor expressed in Xenopus laevis oocytes assessed as inhibition of glutamate/glycine-induced current at 3 uM by two electrode voltage clamp method; assay type: functional, cell-based; conditions: Oocyte
[10] = target: Glutamate NMDA receptor; GRIN1/GRIN2B (Homo sapiens, UniProt Q05586+Q13224); experiment: Antagonist activity at human recombinant NR1/NR2B receptor expressed in frog oocytes assessed as inhibition of glutamate/glycine-induced current at 3 uM by two electrode voltage clamp method; assay type: functional, cell-based; conditions: Oocyte
[11] = target: T1, Glutamate NMDA receptor; Grin1/Grin2b (Rattus norvegicus); experiment: Antagonist activity at rat recombinant NR1/NR2B receptor expressed in Xenopus laevis oocytes assessed as noncompetitive inhibition of glutamate/glycine-induced current at 0.054 uM by two electrode voltage clamp method; assay type: functional, cell-based; conditions: Oocyte
Method in brief: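 TEVC on rat NR1/NR2B oocytes at −40 mV. Inhibition by 0.054 μM compound measured while glutamate or glycine was raised 10-fold above the control 50 μM glutamate/30 μM glycine. Response given as percent of control; n = 4.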

Sequence of hERG (KCNH2) (Q12809 whole entry): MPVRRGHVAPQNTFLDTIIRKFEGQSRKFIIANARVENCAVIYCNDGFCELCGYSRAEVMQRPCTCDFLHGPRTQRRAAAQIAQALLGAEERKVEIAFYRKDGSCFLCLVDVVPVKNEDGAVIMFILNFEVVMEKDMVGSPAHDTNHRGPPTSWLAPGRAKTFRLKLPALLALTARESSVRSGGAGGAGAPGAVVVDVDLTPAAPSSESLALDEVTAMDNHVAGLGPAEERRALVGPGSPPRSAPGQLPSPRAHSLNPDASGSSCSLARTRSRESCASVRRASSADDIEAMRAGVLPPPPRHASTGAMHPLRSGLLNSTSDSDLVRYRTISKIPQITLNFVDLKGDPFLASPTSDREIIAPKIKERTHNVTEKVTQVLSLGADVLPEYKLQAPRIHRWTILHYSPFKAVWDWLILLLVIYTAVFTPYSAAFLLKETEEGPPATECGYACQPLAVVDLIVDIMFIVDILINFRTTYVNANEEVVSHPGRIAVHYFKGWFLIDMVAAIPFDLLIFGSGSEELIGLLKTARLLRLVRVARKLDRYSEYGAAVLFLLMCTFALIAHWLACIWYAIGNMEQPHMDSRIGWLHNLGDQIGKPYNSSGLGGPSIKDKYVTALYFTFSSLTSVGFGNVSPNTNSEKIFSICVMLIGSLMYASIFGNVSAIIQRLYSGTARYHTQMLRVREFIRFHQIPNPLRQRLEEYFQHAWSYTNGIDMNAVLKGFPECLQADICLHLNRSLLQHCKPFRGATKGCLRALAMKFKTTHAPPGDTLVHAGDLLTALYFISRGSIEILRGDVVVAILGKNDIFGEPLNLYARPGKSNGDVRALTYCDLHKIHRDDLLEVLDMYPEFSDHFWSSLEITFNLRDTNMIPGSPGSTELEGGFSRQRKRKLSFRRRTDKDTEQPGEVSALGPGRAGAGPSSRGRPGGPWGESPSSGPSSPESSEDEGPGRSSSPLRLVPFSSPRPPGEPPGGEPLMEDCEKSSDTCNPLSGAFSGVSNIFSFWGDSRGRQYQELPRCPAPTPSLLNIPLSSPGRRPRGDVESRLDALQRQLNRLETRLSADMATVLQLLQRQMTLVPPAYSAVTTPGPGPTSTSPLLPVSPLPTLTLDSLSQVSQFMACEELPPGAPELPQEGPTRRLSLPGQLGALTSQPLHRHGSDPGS
Sequence of Glutamate receptor ionotropic, kainate 2 (Rattus norvegicus) (P42260 whole entry): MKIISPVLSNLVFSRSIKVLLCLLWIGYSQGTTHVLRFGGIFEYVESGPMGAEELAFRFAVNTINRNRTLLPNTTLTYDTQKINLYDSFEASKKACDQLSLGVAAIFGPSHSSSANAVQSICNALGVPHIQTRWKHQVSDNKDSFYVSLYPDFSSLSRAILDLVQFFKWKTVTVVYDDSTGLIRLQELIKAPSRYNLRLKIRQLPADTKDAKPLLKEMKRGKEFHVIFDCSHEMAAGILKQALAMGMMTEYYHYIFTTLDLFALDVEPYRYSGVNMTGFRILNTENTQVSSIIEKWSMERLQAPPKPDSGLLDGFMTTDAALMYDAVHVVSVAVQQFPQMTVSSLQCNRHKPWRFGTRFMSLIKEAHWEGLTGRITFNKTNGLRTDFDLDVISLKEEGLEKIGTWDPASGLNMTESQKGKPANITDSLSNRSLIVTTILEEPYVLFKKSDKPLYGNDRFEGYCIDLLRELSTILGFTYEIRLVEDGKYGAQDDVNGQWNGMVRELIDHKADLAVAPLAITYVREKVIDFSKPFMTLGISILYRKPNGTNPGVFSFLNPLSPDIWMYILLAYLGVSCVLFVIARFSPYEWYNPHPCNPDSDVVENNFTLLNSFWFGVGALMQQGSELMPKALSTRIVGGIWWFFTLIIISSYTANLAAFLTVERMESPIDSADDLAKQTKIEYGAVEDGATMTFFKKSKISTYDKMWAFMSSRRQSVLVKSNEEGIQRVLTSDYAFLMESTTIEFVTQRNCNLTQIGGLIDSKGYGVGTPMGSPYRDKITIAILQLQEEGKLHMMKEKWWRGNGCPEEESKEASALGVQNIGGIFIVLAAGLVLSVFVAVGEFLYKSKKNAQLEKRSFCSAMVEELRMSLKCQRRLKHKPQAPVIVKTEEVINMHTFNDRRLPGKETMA
Sequence of Glutamate NMDA receptor; Grin1/Grin2c (Q00961 whole entry, other chains not shown): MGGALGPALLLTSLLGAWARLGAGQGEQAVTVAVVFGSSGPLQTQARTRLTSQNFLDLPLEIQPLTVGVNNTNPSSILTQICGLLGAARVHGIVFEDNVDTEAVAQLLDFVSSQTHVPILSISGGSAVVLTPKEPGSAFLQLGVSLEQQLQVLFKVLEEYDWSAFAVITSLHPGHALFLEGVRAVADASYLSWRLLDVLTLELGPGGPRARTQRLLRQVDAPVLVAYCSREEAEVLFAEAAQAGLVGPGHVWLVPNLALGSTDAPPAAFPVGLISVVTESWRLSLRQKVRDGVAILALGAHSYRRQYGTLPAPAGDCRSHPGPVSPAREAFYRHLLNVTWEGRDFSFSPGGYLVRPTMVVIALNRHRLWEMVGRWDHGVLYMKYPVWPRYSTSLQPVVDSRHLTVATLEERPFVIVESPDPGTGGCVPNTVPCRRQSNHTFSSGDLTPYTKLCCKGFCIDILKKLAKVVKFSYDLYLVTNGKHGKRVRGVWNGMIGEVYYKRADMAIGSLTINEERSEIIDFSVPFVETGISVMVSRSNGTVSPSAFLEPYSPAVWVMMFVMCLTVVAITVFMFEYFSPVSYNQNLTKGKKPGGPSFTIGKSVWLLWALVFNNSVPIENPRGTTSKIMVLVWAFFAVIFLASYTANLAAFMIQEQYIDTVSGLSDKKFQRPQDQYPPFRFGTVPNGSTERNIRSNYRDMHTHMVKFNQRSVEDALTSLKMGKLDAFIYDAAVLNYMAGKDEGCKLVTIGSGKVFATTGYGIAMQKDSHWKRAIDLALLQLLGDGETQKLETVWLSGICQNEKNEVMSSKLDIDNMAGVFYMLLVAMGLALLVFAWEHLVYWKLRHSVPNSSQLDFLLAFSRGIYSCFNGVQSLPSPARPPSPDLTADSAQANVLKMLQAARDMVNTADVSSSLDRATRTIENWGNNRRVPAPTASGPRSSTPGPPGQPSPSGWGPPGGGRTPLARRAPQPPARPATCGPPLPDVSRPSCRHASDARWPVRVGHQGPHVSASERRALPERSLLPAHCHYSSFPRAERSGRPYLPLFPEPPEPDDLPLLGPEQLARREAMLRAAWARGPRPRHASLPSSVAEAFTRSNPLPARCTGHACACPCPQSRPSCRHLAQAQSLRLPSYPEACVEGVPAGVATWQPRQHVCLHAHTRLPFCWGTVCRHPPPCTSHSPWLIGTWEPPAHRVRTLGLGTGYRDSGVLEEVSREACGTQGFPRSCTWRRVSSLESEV
Sequence of Glutamate receptor ionotropic, NMDA 2B (Mus musculus, UniProt P35438+Q01097, D101A) (Q01097 whole entry D101A, one chain of several): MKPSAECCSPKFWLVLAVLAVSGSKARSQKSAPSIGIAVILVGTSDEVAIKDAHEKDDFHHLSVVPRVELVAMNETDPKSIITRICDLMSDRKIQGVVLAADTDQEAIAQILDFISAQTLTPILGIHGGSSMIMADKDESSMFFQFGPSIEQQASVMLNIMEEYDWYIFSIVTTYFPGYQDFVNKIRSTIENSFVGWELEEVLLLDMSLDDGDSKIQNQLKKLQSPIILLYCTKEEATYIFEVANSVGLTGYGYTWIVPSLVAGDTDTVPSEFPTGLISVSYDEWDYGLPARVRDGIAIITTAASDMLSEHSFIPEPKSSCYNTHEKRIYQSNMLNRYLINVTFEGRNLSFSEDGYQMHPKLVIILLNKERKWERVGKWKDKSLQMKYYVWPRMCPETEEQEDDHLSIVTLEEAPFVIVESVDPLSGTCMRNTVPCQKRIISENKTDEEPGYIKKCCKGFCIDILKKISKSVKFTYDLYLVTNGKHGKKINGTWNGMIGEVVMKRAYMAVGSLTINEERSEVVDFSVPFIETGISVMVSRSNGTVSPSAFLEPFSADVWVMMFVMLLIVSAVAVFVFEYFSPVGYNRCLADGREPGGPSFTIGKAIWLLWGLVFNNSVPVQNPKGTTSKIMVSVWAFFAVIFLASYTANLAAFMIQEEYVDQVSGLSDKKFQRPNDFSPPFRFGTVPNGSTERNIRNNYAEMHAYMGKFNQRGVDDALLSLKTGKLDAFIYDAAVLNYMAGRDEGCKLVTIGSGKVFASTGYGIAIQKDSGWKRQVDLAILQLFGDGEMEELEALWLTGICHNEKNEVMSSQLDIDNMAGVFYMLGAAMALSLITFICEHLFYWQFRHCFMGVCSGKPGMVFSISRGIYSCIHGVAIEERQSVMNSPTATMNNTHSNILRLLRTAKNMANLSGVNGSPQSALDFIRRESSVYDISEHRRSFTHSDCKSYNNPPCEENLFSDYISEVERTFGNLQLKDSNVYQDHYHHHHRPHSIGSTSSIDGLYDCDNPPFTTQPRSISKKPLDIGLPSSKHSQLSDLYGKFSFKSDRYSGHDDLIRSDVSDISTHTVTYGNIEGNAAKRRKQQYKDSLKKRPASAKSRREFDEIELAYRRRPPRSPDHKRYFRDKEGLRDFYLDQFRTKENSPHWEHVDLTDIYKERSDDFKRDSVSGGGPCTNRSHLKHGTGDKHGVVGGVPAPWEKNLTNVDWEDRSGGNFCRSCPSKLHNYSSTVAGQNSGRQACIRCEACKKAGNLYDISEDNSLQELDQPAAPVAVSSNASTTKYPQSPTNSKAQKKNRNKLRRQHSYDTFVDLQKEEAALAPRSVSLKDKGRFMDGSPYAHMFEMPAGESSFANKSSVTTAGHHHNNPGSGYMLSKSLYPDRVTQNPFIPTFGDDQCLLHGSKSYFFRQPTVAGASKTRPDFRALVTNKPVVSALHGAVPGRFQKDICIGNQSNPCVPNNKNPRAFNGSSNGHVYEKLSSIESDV

SMILES: CS(=O)(=O)Nc1ccc(OCC(=O)NCCNc2ccc(Cl)c(Cl)c2)cc1
- IC50 [1]: 82 µM
- inhibition at 10 µM (hERG (KCNH2)): 43%
- % response [2]: 16%
- Ki [3]: 0.119 µM
- IC50 [4]: 58 µM
- IC50 [5]: 52 µM
- IC50 [6]: 0.057 µM
- Papp (MDCK): 63.2 ×10⁻⁶ cm/s
- % response [7]: 99%
- % response [8]: 92%
- inhibition [9]: 78%
- inhibition [10]: 90%
- inhibition [11]: Active
